For 11 compounds, ED50, Max reversal and EC50 results are on record in ChEMBL document CHEMBL1135836, “Cyclodextrin-derived host molecules as reversal agents for the neuromuscular blocker rocuronium bromide: synthesis and structure-activity relationships” (J Med Chem, 2002).

SMILES strings stand for the structures. pEC50: −log10 of the molar value.

Common to all, as to format: functional
In assay [1] the test system is Cavia porcellus. The experiment in a line: In vivo reversal activity versus ~90% block by rocuronium in guinea pig. An outline of the steps: (§1)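 Male Dunkin-Hartley guinea pigs (600-900 g), anaesthetized ip with pentobarbitone 10 mg/kg plus urethane 1000 mg/kg, tracheotomized and ventilated. Continuous iv rocuronium infusion (~10 nmol kg-1 min-1) was raised to a steady 85-90% block. Increasing iv doses of agent were given cumulatively. ED50 = 50% recovery versus preblock twitch, by regression. Mean ± SEM of at least two experiments, or one.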

Assay [2] concerns Cavia porcellus. The experiment in a line: In vivo reversal activity versus ~90% block by rocuronium in guinea pig, expressed as % of maximum reversal at 8 umol/kg conc. An outline of the steps:
(§2)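 Male Dunkin-Hartley guinea pigs (600-900 g) anaesthetized ip with pentobarbitone 10 mg/kg plus urethane 1000 mg/kg, tracheotomized and artificially ventilated. Continuous iv rocuronium bromide infusion (~10 nmol kg-1 min-1) raised until steady-state twitch block of 85-90%. Increasing single iv doses of reversal agent given by a separate catheter. Max reversal is peak twitch recovery versus preblock height at highest dose tested; means ± SEM, n ≥ 2 or single experiment.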

For assay [3], the species on record is Mus musculus. The experiment in a line: In vitro reversal activity versus ~90% block by rocuronium in isolated mouse hemidiaphragm, expressed as % of maximum reversal at 18 uM conc.
The species named for assay [4] is Mus musculus. Kind of assay: In vitro reversal activity versus ~90% block by rocuronium in isolated mouse hemidiaphragm, expressed as effective conc.
For assay [5], the species on record is Mus musculus. Kind of assay: In vitro reversal activity versus ~90% block by rocuronium in isolated mouse hemidiaphragm, expressed as % of maximum reversal at 7.2 uM conc.
Assay [6] has as its system Cavia porcellus. Kind of assay: In vivo reversal activity versus ~90% block by rocuronium in guinea pig, expressed as % of maximum reversal at 2 umol/kg conc. Put shortly:
as §2

For assay [7], the system named is Cavia porcellus. Kind of assay: In vivo reversal activity versus ~90% block by rocuronium in guinea pig, expressed as % of maximum reversal at 16 umol/kg conc. An outline of the steps:
as §2

The species entered for assay [8] is Mus musculus. The experiment in a line: In vitro reversal activity versus ~90% block by rocuronium in isolated mouse hemidiaphragm, expressed as % of maximum reversal at 360 uM conc.
For assay [9], the system named is Cavia porcellus. Kind of assay: In vivo reversal activity versus ~90% block by rocuronium in guinea pig, expressed as % of maximum reversal at 15 umol/kg conc. An outline of the steps: as §2
Assay [10] relates to Cavia porcellus. The experiment in a line: In vivo reversal activity versus ~90% block by rocuronium in guinea pig, expressed as % of maximum reversal at 31.8 umol/kg conc. An outline of the steps:
as §2

Assay [11] is filed under the species Mus musculus. Kind of assay: In vitro reversal activity versus ~90% block by rocuronium in isolated mouse hemidiaphragm, expressed as % of maximum reversal at 180 uM conc.
Assay [12] deals with Cavia porcellus. The experiment in a line: In vivo reversal activity versus ~90% block by rocuronium in guinea pig, expressed as % of maximum reversal at 2.8 umol/kg conc. Put shortly: as §2
For assay [13], the species on record is Mus musculus. Kind of assay: In vitro reversal activity versus ~90% block by rocuronium in isolated mouse hemidiaphragm, expressed as % of maximum reversal at 9 uM conc.
In assay [14] the test system is Cavia porcellus. The experiment in a line: In vivo reversal activity versus ~90% block by rocuronium in guinea pig, expressed as % of maximum reversal at 3.6 umol/kg conc. An outline of the steps:
as §2

In assay [15] the test system is Cavia porcellus. Kind of assay: In vivo reversal activity versus ~90% block by rocuronium in guinea pig, expressed as % of maximum reversal at 1.6 umol/kg conc. An outline of the steps:
as §1

The subject of assay [16] is Cavia porcellus. The experiment in a line: In vivo reversal activity versus ~90% block by rocuronium in guinea pig, expressed as % of maximum reversal. at a conc. of 0.08 uM.
The species entered for assay [17] is Mus musculus. The experiment in a line: In vitro reversal activity versus ~90% block by rocuronium in isolated mouse hemidiaphragm, expressed as % of maximum reversal.

On to `CC(CSCC1O[C@@H]2O[C@@H]3C(CSCC(C)C(=O)[O-])O[C@H](O[C@@H]4C(CSCC(C)C(=O)[O-])O[C@H](O[C@@H]5C(CSCC(C)C(=O)[O-])O[C@H](O[C@@H]6C(CSCC(C)C(=O)[O-])O[C@H](O[C@@H]7C(CSCC(C)C(=O)[O-])O[C@H](O[C@@H]8C(CSCC(C)C(=O)[O-])O[C@H](O[C@@H]9C(CSCC(C)C(=O)[O-])O[C@H](O[C@H]1C(O)C2O)C(O)C9O)C(O)C8O)C(O)C7O)C(O)C6O)C(O)C5O)C(O)C4O)C(O)C3O)C(=O)[O-].[Na+].[Na+].[Na+].[Na+].[Na+].[Na+].[Na+].[Na+]` (some centres undefined), for which, in [1], the ED50 (in general, the midpoint of the dose-response relation) worked out at 0.73 µmol/kg. In addition, the Max reversal in assay [2] was 97.8%; in [3], 77.5%. Besides, the pEC50 (in general, the EC50 on a negative log10 scale, so that one unit is a factor of ten) in assay [4] was 5.02.

As to `O=C([O-])Cc1cccc(SCC2O[C@@H]3O[C@@H]4C(CSc5cccc(CC(=O)[O-])c5)O[C@H](O[C@@H]5C(CSc6cccc(CC(=O)[O-])c6)O[C@H](O[C@@H]6C(CSc7cccc(CC(=O)[O-])c7)O[C@H](O[C@@H]7C(CSc8cccc(CC(=O)[O-])c8)O[C@H](O[C@@H]8C(CSc9cccc(CC(=O)[O-])c9)O[C@H](O[C@@H]9C(CSc%10cccc(CC(=O)[O-])c%10)O[C@H](O[C@@H]%10C(CSc%11cccc(CC(=O)[O-])c%11)O[C@H](O[C@H]2C(O)C3O)C(O)C%10O)C(O)C9O)C(O)C8O)C(O)C7O)C(O)C6O)C(O)C5O)C(O)C4O)c1.[Na+].[Na+].[Na+].[Na+].[Na+].[Na+].[Na+].[Na+]` (some centres undefined), the ED50 in assay [1] worked out at 0.53 µmol/kg. The values for the Max reversal in assay [5] and in assay [6] were 99.1% and 104.6%, respectively. Moreover, the pEC50 in assay [4] was 5.77.

Consider `O=C([O-])CCSCC1O[C@@H]2O[C@@H]3C(CSCCC(=O)[O-])O[C@H](O[C@@H]4C(CSCCC(=O)[O-])O[C@H](O[C@@H]5C(CSCCC(=O)[O-])O[C@H](O[C@@H]6C(CSCCC(=O)[O-])O[C@H](O[C@@H]7C(CSCCC(=O)[O-])O[C@H](O[C@H]1C(O)C2O)C(O)C7O)C(O)C6O)C(O)C5O)C(O)C4O)C(O)C3O.[Na+].[Na+].[Na+].[Na+].[Na+].[Na+]` (some centres undefined), for which the ED50 in assay [1] is more than 16 µmol/kg. Besides, the results for the Max reversal in assay [7] and in assay [8] were 3.2% and 0%, respectively. In [4], the pEC50 is less than 3.44.

In the case of `CC(C)(CSCC1O[C@@H]2O[C@@H]3C(CSCC(C)(C)C(=O)[O-])O[C@H](O[C@@H]4C(CSCC(C)(C)C(=O)[O-])O[C@H](O[C@@H]5C(CSCC(C)(C)C(=O)[O-])O[C@H](O[C@@H]6C(CSCC(C)(C)C(=O)[O-])O[C@H](O[C@@H]7C(CSCC(C)(C)C(=O)[O-])O[C@H](O[C@@H]8C(CSCC(C)(C)C(=O)[O-])O[C@H](O[C@@H]9C(CSCC(C)(C)C(=O)[O-])O[C@H](O[C@H]1C(O)C2O)C(O)C9O)C(O)C8O)C(O)C7O)C(O)C6O)C(O)C5O)C(O)C4O)C(O)C3O)C(=O)[O-].[Na+].[Na+].[Na+].[Na+].[Na+].[Na+].[Na+].[Na+]` (some centres undefined), in assay [1], the ED50 came out at 1.32 µmol/kg. The Max reversal in assay [9] turned out to be 98.8%; in [3] it was 47.6%. Besides, in assay [4], the pEC50 was 4.69.

For the compound `O=C([O-])CCc1ccc(SCC2O[C@@H]3O[C@@H]4C(CO)O[C@H](O[C@@H]5C(CO)O[C@H](O[C@@H]6C(CO)O[C@H](O[C@@H]7C(CO)O[C@H](O[C@@H]8C(CO)O[C@H](O[C@@H]9C(CO)O[C@H](O[C@@H]%10C(CO)O[C@H](O[C@H]2C(O)C3O)C(O)C%10O)C(O)C9O)C(O)C8O)C(O)C7O)C(O)C6O)C(O)C5O)C(O)C4O)cc1.[Na+]` (some centres undefined), the 50% effective dose (ED50) in [1] is 3.33 µmol/kg. Further, the Max reversal in assay [10] was 93.8%; in assay [3], 36.2%. In assay [4], the pEC50 was 4.48.

Turning to `O=C([O-])c1ccc(SCC2O[C@@H]3O[C@@H]4C(CO)O[C@H](O[C@@H]5C(CO)O[C@H](O[C@@H]6C(CO)O[C@H](O[C@@H]7C(CO)O[C@H](O[C@@H]8C(CO)O[C@H](O[C@@H]9C(CO)O[C@H](O[C@@H]%10C(CO)O[C@H](O[C@H]2C(O)C3O)C(O)C%10O)C(O)C9O)C(O)C8O)C(O)C7O)C(O)C6O)C(O)C5O)C(O)C4O)cc1.[Na+]` (some centres undefined), the ED50 in assay [1] amounted to 0.94 µmol/kg. Further, the results for the Max reversal in [2] and in [11] were 102.4% and 94.7%, respectively. Moreover, the pEC50 in [4] is 4.30.

For the compound `OCCSCC1O[C@@H]2O[C@@H]3C(CSCCO)O[C@H](O[C@@H]4C(CSCCO)O[C@H](O[C@@H]5C(CSCCO)O[C@H](O[C@@H]6C(CSCCO)O[C@H](O[C@@H]7C(CSCCO)O[C@H](O[C@@H]8C(CSCCO)O[C@H](O[C@@H]9C(CSCCO)O[C@H](O[C@H]1C(O)C2O)C(O)C9O)C(O)C8O)C(O)C7O)C(O)C6O)C(O)C5O)C(O)C4O)C(O)C3O` (some centres undefined), in assay [1], the ED50 stood at 0.21 µmol/kg. Also, the Max reversal is reported as 86.4% in assay [5] and 95.8% in [6]. Moreover, the pEC50 in assay [4] was 5.40.

Regarding `O=C([O-])CCc1ccc(SCC2O[C@@H]3O[C@@H]4C(CSc5ccc(CCC(=O)[O-])cc5)O[C@H](O[C@@H]5C(CSc6ccc(CCC(=O)[O-])cc6)O[C@H](O[C@@H]6C(CSc7ccc(CCC(=O)[O-])cc7)O[C@H](O[C@@H]7C(CSc8ccc(CCC(=O)[O-])cc8)O[C@H](O[C@@H]8C(CSc9ccc(CCC(=O)[O-])cc9)O[C@H](O[C@@H]9C(CSc%10ccc(CCC(=O)[O-])cc%10)O[C@H](O[C@@H]%10C(CSc%11ccc(CCC(=O)[O-])cc%11)O[C@H](O[C@H]2C(O)C3O)C(O)C%10O)C(O)C9O)C(O)C8O)C(O)C7O)C(O)C6O)C(O)C5O)C(O)C4O)cc1.[Na+].[Na+].[Na+].[Na+].[Na+].[Na+].[Na+].[Na+]` (some centres undefined), the ED50 in assay [1] is 1.01 µmol/kg. The values for the Max reversal in [12] and in assay [5] were 94.3% and 95.4%, respectively. In addition, in assay [4], the pEC50 was 5.52.

On to `OCCCSCC1O[C@@H]2O[C@@H]3C(CSCCCO)O[C@H](O[C@@H]4C(CSCCCO)O[C@H](O[C@@H]5C(CSCCCO)O[C@H](O[C@@H]6C(CSCCCO)O[C@H](O[C@@H]7C(CSCCCO)O[C@H](O[C@@H]8C(CSCCCO)O[C@H](O[C@@H]9C(CSCCCO)O[C@H](O[C@H]1C(O)C2O)C(O)C9O)C(O)C8O)C(O)C7O)C(O)C6O)C(O)C5O)C(O)C4O)C(O)C3O` (some centres undefined), for which the ED50 in assay [1] came out at 0.52 µmol/kg. Further, the Max reversal in assay [13] is recorded as 96.5%; in assay [14], 98.3%. In addition, in assay [4], the pEC50 was 5.39.

As to `O=C([O-])c1ccccc1C(=O)NCCCSCC1O[C@@H]2O[C@@H]3C(CSCCCNC(=O)c4ccccc4C(=O)[O-])O[C@H](O[C@@H]4C(CSCCCNC(=O)c5ccccc5C(=O)[O-])O[C@H](O[C@@H]5C(CSCCCNC(=O)c6ccccc6C(=O)[O-])O[C@H](O[C@@H]6C(CSCCCNC(=O)c7ccccc7C(=O)[O-])O[C@H](O[C@@H]7C(CSCCCNC(=O)c8ccccc8C(=O)[O-])O[C@H](O[C@@H]8C(CSCCCNC(=O)c9ccccc9C(=O)[O-])O[C@H](O[C@@H]9C(CSCCCNC(=O)c%10ccccc%10C(=O)[O-])O[C@H](O[C@H]1C(O)C2O)C(O)C9O)C(O)C8O)C(O)C7O)C(O)C6O)C(O)C5O)C(O)C4O)C(O)C3O.[Na+].[Na+].[Na+].[Na+].[Na+].[Na+].[Na+].[Na+]` (some centres undefined), in [1], the ED50 came out at 0.27 µmol/kg. Further, the figures for the Max reversal in assay [15] and in [5] were 83% and 90.7%, respectively. The pEC50 in [4] is 7.00.

`CN(C)C(=O)Oc1cccc([N+](C)(C)C)c1.[Br-]` [NEOSTIGMINE BROMIDE]: the ED50 in [1] amounted to 0.04 µmol/kg. For the same compound, the figures for the Max reversal in [16] and in assay [17] were 65.3% and 74.4%, respectively. Moreover, the pEC50 in [4] was 6.05.
